Reference: ChEMBL document CHEMBL1153139, “CD4 mimics targeting the mechanism of HIV entry” (Bioorg Med Chem Lett, 2010)
Active and inactive are the calls of the source. No cut-off for these calls is given here.

What was measured:
[1] = test system: Human immunodeficiency virus 1; assay: Antiviral activity against HIV1 3B laboratory isolate assessed as inhibition of virus-induced cytopathogenicity by MTT assay; format: functional, organism-based; conditions: Human immunodeficiency virus 1, 3B
Outline: (§1)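 Infection of PM1/CCR5 cells; tropism/subtype of each strain: IIIB X4 Sub B, 89.6 dual Sub B, KYAG and fTOI R5 Sub B (primary isolates). Viability read by MTT. […] Means of at least three experiments; tested up to 100 uM.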

[2] = test system: Human immunodeficiency virus 1; assay: Antiviral activity against HIV1 89.6 laboratory isolate assessed as inhibition of virus-induced cytopathogenicity by MTT assay; format: functional, organism-based; conditions: Human immunodeficiency virus 1, isolate 89.6; outline: as §1
[3] = test system: Human immunodeficiency virus 1; assay: Antiviral activity against HIV1 fTOI primary isolate assessed as inhibition of virus-induced cytopathogenicity by MTT assay; format: functional, organism-based; conditions: Human immunodeficiency virus 1, fTOI; outline: as §1
[4] = test system: Human immunodeficiency virus 1; assay: Antiviral activity against HIV1 KYAG primary isolate assessed as inhibition of virus-induced cytopathogenicity by MTT assay; format: functional, organism-based; conditions: Human immunodeficiency virus 1, KYAG; outline: as §1
[5] = Cytotoxicity against mock-infected CCR5 expressing human PM1 cells by MTT assay; format: cell-based
PM1 = assay: Inhibition of gp120 binding to CD4 in HIV1 JR-FL infected human PM1 cells assessed as binding of anti-envelope CD4-induced monoclonal antibody 4C11 to envelope expressing cell surface at 100 uM pretreated 15 mins before 4C11 addition by FACS analysis; format: cell-based; conditions: Human immunodeficiency virus 1
Outline: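 PM1 cells chronically infected with JR-FL (R5, Sub B) preincubated 15 min with compound at 100 uM (sCD4 11 nM as reference), then anti-HIV-1 mAb 4C11 at 4 °C for 15 min. After PBS wash, stained with FITC goat anti-human IgG; flow cytometry on gated PM1 cells, anti-CD19 control antibody; read as 4C11 mean fluorescence intensity. Minimum two independent experiments.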

[6] = Inhibition of HIV1 gp120 binding to CD4; parameters: species or system Human immunodeficiency virus 1

Row | Kd [6] | SMILES | IC50 [1] | IC50 [2] | IC50 [3] | IC50 [4] | CC50 [5] | Activity (PM1)
1 | – | CC1(C)CC(NC(=O)C(=O)Nc2ccc(Cl)cc2)CC(C)(C)N1 | 8 µM | 10 µM | 5 µM | > 30 µM | 170 µM | Active
2 | – | COc1ccc(NC(=O)C(=O)NC2CC(C)(C)NC(C)(C)C2)cc1 | > 100 µM | > 100 µM | – | > 100 µM | 340 µM | –
3 | – | CC1(C)CC(NC(=O)C(=O)Nc2ccc(C(F)(F)F)cc2)CC(C)(C)N1 | – | 27 µM | – | – | 72 µM | –
4 | 2.2 µM | CC1(C)CC(NC(=O)C(=O)Nc2ccc(Br)cc2)CC(C)(C)N1 | 4 µM | 9 µM | – | – | 150 µM | –
5 | – | Cc1ccc(NC(=O)C(=O)NC2CC(C)(C)NC(C)(C)C2)cc1 | 23 µM | 41 µM | 16 µM | 51 µM | – | Active
6 | – | CC1(C)CC(NC(=O)C(=O)Nc2ccc(F)cc2)CC(C)(C)N1 | 61 µM | 81 µM | – | > 100 µM | 320 µM | –
7 | – | CC1(C)CC(NC(=O)C(=O)Nc2ccccc2)CC(C)(C)N1 | > 100 µM | > 100 µM | 81 µM | > 100 µM | 350 µM | inactive
8 | – | CC1(C)CC(NC(=O)C(=O)Nc2ccc([N+](=O)[O-])cc2)CC(C)(C)N1 | – | 42 µM | – | – | 230 µM | –
